Experimental findings from ChEMBL document CHEMBL1138354, “2-(2'-((dimethylamino)methyl)-4'-(fluoroalkoxy)-phenylthio)benzenamine derivatives as serotonin transporter imaging agents” (J Med Chem, 2007) are described below.

Molecules are shown by their SMILES. A value given as a limit tells only on which side of the number the result lay.

In data set [1] the test system is Brain. As to the kind of experiment: Biodistribution in iv dosed rat brain after 30 mins. The format is ADME, organism-based. The settings on record: in vivo, 0.5 h. An outline of the steps:
(§1)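 [18F]-labeled tracer was given to rats under isoflurane anesthesia: 0.2 ml sterile water with 1 mg/mL BSA and 10–100 μCi, into the femoral vein. Three rats per group. Animals were killed by cervical dislocation under anesthesia at the stated time. Organs were removed, weighed and counted. Uptake was calculated as percent dose against a 1% aliquot of the injected dose counted alongside.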

Data set [2] relates to Nucleic Acid. As to the kind of experiment: Ratio of drug level in hypothalamus to cerebellum in rat after 30 mins. The format is ADME, tissue-based. The note with it: in vivo, 0.5 h. In a few lines:
(§2)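 Rats, 3 per group, given ¹⁸F tracer (10–100 μCi, 0.2 ml sterile water with 1 mg/mL BSA) into the femoral vein under isoflurane. Brain regions, including hypothalamus, striatum and cerebellum, dissected, weighed and counted. % dose/g calculated against a 1% diluted aliquot of the dose. Region/cerebellum ratio is region %dose/g divided by cerebellum %dose/g. SD of the ratio propagated from both means and SDs.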

Data set [3] concerns the target Sodium-dependent noradrenaline transporter (Homo sapiens, UniProt P23975). The data set is described as follows: Displacement of [125I]iodonisoxetine from NET expressed in LLCPK1 cells. The format is cell-based, LLC-PK1. An outline of the steps: (§3)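 Membrane homogenates from LLC-PK1 cells, each line overexpressing one transporter. Membranes (30–80 μg protein) in 50 mM Tris-HCl pH 7.4, 120 mM NaCl, 5 mM KCl, 0.1% BSA. Radioligands: 0.09 nM for SERT, 0.06 nM for DAT, 0.06 nM for NET. Competitor at 8–10 concentrations, 10⁻¹⁰ to 10⁻⁵ M. Incubated 1 hr at room temperature. Filtered on PEI-presoaked glass fiber and gamma counted. Ki from nonlinear regression, n = 3.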

For data set [4], the system named is Nucleic Acid. The data set is described as follows: Ratio of drug level in hypothalamus to cerebellum in rat after 120 mins. The class given is ADME, tissue-based. The settings on record: in vivo, 2 h. In a few lines: as §2
Data set [5] addresses Sodium-dependent dopamine transporter (Homo sapiens, UniProt Q01959). The data set is described as follows: Displacement of [125I]N-(3'-iodopropen-2'yl)-2-beta-carbomethoxy-3-beta-(4-chlorophenyl)tropane from DAT expressed in LLCPK1 cells. The format is cell-based, LLC-PK1. An outline of the steps:
as §3
On the technique in general: In a radioligand displacement assay an active substance lowers the binding of a labelled ligand.

Data set [6] deals with Brain. As to the kind of experiment: Biodistribution in iv dosed rat brain after 120 mins. The format is ADME, organism-based. The note with it: in vivo, 2 h. In a few lines: as §1
The target in data set [7] is Sodium-dependent serotonin transporter (Homo sapiens, UniProt P31645). The data set is described as follows: Displacement of [125I]5-iodo-2-[[2,2-[(dimethylamino)methyl]phenyl]thio]benzyl alcohol from SERT expressed in LLCPK1 cells. The class given is cell-based, LLC-PK1. In a few lines: as §3
The nature of data set [8]: Partition coefficient, log P at pH 7.4. The class given is physicochemical. The settings on record: octanol/water.

Sodium-dependent noradrenaline transporter, sequence (P23975 whole entry): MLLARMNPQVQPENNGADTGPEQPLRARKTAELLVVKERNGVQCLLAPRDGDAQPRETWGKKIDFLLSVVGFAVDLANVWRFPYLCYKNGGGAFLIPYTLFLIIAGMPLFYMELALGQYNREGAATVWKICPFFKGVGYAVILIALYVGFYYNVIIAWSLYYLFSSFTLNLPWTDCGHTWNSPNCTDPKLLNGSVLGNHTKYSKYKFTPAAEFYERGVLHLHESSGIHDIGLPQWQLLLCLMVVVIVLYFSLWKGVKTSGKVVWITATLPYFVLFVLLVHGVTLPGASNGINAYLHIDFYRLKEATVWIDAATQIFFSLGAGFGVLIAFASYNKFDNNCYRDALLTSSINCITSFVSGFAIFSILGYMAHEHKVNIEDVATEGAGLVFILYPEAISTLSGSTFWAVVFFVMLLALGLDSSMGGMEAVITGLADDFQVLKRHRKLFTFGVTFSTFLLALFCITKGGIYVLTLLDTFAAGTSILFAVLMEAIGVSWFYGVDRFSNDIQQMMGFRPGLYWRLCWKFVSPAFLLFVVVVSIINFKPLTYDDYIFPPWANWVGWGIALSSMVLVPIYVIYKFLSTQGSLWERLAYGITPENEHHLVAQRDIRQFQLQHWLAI
Sodium-dependent serotonin transporter, sequence (P31645 whole entry): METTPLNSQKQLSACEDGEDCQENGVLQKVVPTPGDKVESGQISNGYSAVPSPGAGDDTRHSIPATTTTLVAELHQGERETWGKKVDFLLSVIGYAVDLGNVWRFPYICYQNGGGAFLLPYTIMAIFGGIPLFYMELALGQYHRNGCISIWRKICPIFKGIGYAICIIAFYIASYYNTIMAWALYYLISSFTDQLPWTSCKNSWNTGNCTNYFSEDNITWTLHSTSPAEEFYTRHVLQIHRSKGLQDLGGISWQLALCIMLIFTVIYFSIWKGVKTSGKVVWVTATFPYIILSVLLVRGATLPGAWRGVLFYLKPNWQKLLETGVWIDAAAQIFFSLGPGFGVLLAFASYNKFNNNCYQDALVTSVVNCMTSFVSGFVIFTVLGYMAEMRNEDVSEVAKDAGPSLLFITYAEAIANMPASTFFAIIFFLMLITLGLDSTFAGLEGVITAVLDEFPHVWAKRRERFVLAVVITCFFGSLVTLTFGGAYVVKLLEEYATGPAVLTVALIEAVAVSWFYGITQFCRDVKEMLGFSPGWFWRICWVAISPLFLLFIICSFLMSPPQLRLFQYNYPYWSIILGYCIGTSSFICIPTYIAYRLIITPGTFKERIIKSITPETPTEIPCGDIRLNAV
Sodium-dependent dopamine transporter, sequence (Q01959 whole entry): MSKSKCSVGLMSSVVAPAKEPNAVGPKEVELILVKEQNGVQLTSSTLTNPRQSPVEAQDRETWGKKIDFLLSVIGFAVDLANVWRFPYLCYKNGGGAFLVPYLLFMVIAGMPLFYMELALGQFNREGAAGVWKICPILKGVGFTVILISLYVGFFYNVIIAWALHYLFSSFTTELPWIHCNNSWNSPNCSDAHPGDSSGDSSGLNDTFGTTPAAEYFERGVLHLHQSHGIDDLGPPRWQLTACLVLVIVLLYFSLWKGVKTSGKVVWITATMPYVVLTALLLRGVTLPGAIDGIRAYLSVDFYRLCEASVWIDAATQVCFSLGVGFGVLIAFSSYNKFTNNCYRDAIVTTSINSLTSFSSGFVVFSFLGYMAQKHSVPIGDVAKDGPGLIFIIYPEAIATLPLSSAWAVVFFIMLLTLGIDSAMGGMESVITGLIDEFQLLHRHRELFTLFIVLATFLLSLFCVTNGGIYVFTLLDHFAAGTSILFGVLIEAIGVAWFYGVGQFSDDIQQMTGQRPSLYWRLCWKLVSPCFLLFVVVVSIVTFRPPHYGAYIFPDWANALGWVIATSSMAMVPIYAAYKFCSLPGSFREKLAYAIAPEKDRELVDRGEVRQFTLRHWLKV

In general, Ki refers to the dissociation constant of the complex between target and ligand, obtained from inhibition or displacement. For the compound `CN(C)Cc1cc(OCCF)ccc1Sc1ccc(F)cc1N`, the Drug uptake in the data set with Brain [1] is 2.23 %ID; in the data set on Brain [6] it was 2.57 %ID. In addition, the values for the Ratio with Nucleic Acid [2] and with Nucleic Acid [4] were 2.78 and 4.34, respectively. The Ki in data set [3] is 37 nM; in data set [5], above 1000 nM; in data set [7], 0.1 nM.

Consider `CN(C)Cc1cc(OCCF)ccc1Sc1ccc(Cl)cc1N`, for which the figures for the Drug uptake in the data set with Brain [1] and with Brain [6] were 1.72 %ID and 1.46 %ID, respectively. The Ratio in the data set with Nucleic Acid [2] stood at 2.36; in the data set on Nucleic Acid [4], 3.77. Moreover, the Ki came out at 97 nM in data set [3], 847 nM in data set [5] and 0.03 nM in data set [7].

What is called logD is the decadic logarithm of the distribution of all forms, ionised or not, between an organic phase and buffer at a given pH. Low readings indicate lower lipophilicity, high ones higher lipophilicity. Take `CN(C)Cc1cc(OCCC[18F])ccc1Sc1ccccc1N`: the logD in data set [8] worked out at 2.54.

`CN(C)Cc1cc(OCCC[18F])ccc1Sc1ccc(F)cc1N` returned a logD in data set [8] of 2.65.

`CN(C)Cc1cc(OCCCO)ccc1Sc1ccccc1N`: the Ki in data set [3] was found to be 7 nM; in data set [5] it was 443 nM; in data set [7], 1.3 nM.

As to `CN(C)Cc1cc(OCC[18F])ccc1Sc1ccc(Cl)cc1N`, the log distribution coefficient (logD) in data set [8] turned out to be 2.71.

Take `CN(C)Cc1cc(OCCCF)ccc1Sc1ccc(F)cc1N`: the Drug uptake is 1.43 %ID in the data set with Brain [1] and 1.32 %ID in the data set with Brain [6]. Besides, the Ratio turned out to be 2.66 in the data set with Nucleic Acid [2] and 4.36 with Nucleic Acid [4]. The Ki in data set [3] is 95 nM; in data set [5] it was above 1000 nM; in data set [7], 0.95 nM.

In data set [8], `CN(C)Cc1cc(OCC[18F])ccc1Sc1ccc(F)cc1N` displayed a logD of 2.47.

For `CN(C)Cc1cc(OCCO)ccc1Sc1ccc(F)cc1N`, the Ki is 56 nM in data set [3], above 1000 nM in data set [5] and 1.2 nM in data set [7].

As to `CN(C)Cc1cc(OCCCO)ccc1Sc1ccc(Br)cc1N`, the Ki in data set [3] is 279 nM; in data set [5] it was above 1000 nM; in data set [7] it was 0.21 nM.

As for `CN(C)Cc1cc(OCCCF)ccc1Sc1ccccc1N`, the values for the Drug uptake in the data set with Brain [1] and with Brain [6] were 1.23 %ID and 0.59 %ID, respectively. For the same compound, the results for the Ratio in the data set on Nucleic Acid [2] and with Nucleic Acid [4] were 3.5 and 7.67, respectively. For the same compound, the inhibition constant Ki in data set [3] is 12 nM; in data set [5] it was 299 nM; in data set [7], 1.4 nM.

As to `CN(C)Cc1cc(OCCCF)ccc1Sc1ccc(Br)cc1N`, the Drug uptake in the data set with Brain [1] is on record as 1.12 %ID; with Brain [6], 1.15 %ID. Moreover, the Ratio came out at 1.93 with Nucleic Acid [2] and 4.17 in the data set with Nucleic Acid [4]. Also, the values for the Ki in data set [3], in data set [5] and in data set [7] were above 1000 nM, above 1000 nM and 0.15 nM, respectively.

As to `CN(C)Cc1cc(OCCF)ccc1Sc1ccc(Br)cc1N`, the Drug uptake in the data set with Brain [1] came out at 1.88 %ID; with Brain [6] it was 2.16 %ID. Also, the Ratio worked out at 2.04 in the data set on Nucleic Acid [2] and 3.7 with Nucleic Acid [4]. Moreover, the Ki in data set [3] is 114 nM; in data set [5], above 1000 nM; in data set [7], 0.05 nM.

For `CN(C)Cc1cc(OCCF)ccc1Sc1ccccc1N`, the Drug uptake in the data set with Brain [1] is recorded as 1.85 %ID; with Brain [6], 0.63 %ID. Also, the Ratio in the data set with Nucleic Acid [2] is recorded as 3.79; in the data set with Nucleic Acid [4] it was 7.83. Also, the values for the Ki in data set [3], in data set [5] and in data set [7] were 7.5 nM, 340 nM and 0.25 nM, respectively.

`COc1ccc(Sc2ccccc2N)c(CN(C)C)c1`: the Ki was 14 nM in data set [3], 576 nM in data set [5] and 5 nM in data set [7].

On to `CN(C)Cc1cc(O)ccc1Sc1ccccc1N`, for which the Ki in data set [3] was determined as 33 nM; in data set [5], 659 nM; in data set [7], 17 nM.

On to `CN(C)Cc1cc(OCCO)ccc1Sc1ccccc1N`, for which the Ki was 11 nM in data set [3], 351 nM in data set [5] and 1.1 nM in data set [7].

In data set [8], `CN(C)Cc1cc(OCCC[18F])ccc1Sc1ccc(Br)cc1N` showed a logD of 3.3.
